# According to ChEMBL document CHEMBL4017511, “Discovery of Fragment-Derived Small Molecules for in Vivo Inhibition of Ketohexokinase (KHK)” (J Med Chem, 2017):
# Calls of active or inactive are those of the source. The calls are words filed in the database; no cut-off is given here.
# What was measured:
# [1] = Octanol/water partition coefficient, log D of the compound at pH 7.4 by shake-flask method; assay type: physicochemical
# In short: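 LogD measured by shake-flask octanol:water partition at pH 7.4.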
# Ketohexokinase [2] = molecular target: T1, Ketohexokinase (Homo sapiens, UniProt P50053); assay: Inhibition of recombinant human N-terminal His-tagged KHK expressed in Escherichia coli BL21(DE3) using fructose as substrate incubated for 30 mins followed by ATP addition measured for 30 mins by pyruvate kinase-lactate dehydrogenase coupled enzyme assay; conditions: read-out: IC50
# T1 sequence (P50053 whole entry): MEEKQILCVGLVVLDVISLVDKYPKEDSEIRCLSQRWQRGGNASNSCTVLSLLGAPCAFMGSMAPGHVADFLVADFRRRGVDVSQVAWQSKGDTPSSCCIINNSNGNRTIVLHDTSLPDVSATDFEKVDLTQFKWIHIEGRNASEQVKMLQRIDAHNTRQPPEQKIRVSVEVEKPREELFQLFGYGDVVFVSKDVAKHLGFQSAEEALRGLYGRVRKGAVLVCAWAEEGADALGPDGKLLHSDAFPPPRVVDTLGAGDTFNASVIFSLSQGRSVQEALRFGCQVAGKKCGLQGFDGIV
# In short: (§1)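 Thrombin-cleaved (His-tag removed) human or rat KHK at 10 nM, preincubated 30 min at room temperature with compound (11-point series, 2.5% DMSO). Started with 0.2 mM ATP; NADH A340 read kinetically for 30 min. IC50 from nonlinear fit of percent inhibition; mean of replicates.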
# [3] = Apparent clearance in human liver microsomes; assay type: ADME, microsome; conditions: read-out: CLH(app)
# Ketohexokinase [4] = molecular target: T1, Ketohexokinase
# Rattus norvegicus [5] = assay: In vivo inhibition of fructose metabolism in po dosed Sprague-Dawley rat assessed as increase in plasma fructose level administered for 1 hr followed by oral bolus fructose administration measured after 2 mins by LC/MS analysis; assay type: functional, organism-based
# In short: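 Fasted (16 h) non-cannulated male Sprague Dawley rats were dosed orally with compound in a 0.5% methylcellulose nano-milled suspension. One hour later they received 2 g/kg oral fructose. Tail-vein K2EDTA plasma was methanol-extracted with 13C6-fructose internal standard and analysed by HILIC LC-MS/MS; n = 6-8.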
# [6] = Volume of distribution in rat at 1 mg/kg, iv; assay type: ADME, organism-based; conditions: in vivo
# In short: (§2)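 Rat PK following a 1 mg/kg intravenous dose; systemic clearance, volume of distribution and effective half-life derived from plasma exposure.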
# [7] = Apparent permeability in RRCK cells by LC-MS/MS analysis; assay type: ADME, cell-based, Canis lupus familiaris, MDCKII-LE; conditions: dog, MDCK
# Rattus norvegicus [8] = assay: Time required for plasma concentration to reach above in vitro rat KHK IC50 in rat at 150 mg/kg, po
# In short: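 Rats dosed orally at 150 mg/kg as a nanocrystal suspension (1% polyvinylpyrrolidone / 0.025% sodium lauryl sulfate / 1% pluronic).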
# Cytochrome P450 2C9 = Cytochrome P450 2C9 (Homo sapiens, UniProt P11712); assay: Inhibition of human CYP2C9 at 3 uM; assay type: ADME
# Chain of Cytochrome P450 2C9 (P11712 whole entry): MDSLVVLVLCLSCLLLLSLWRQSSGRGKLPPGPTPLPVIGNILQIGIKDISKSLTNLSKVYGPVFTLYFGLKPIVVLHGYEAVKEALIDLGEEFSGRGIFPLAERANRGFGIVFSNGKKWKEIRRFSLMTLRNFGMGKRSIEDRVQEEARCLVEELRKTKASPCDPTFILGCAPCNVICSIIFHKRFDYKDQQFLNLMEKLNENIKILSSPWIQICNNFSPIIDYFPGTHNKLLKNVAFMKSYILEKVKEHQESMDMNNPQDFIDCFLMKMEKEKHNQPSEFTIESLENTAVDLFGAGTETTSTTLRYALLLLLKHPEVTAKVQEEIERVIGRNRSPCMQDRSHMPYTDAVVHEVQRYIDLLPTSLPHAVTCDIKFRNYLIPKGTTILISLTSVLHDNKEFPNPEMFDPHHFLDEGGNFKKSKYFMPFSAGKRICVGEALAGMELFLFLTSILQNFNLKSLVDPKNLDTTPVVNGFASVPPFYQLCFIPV
# Cytochrome P450 2C19 = Cytochrome P450 2C19 (Homo sapiens, UniProt P33261); assay: Inhibition of human CYP2C19 at 3 uM; assay type: ADME
# Chain of Cytochrome P450 2C19 (P33261 whole entry): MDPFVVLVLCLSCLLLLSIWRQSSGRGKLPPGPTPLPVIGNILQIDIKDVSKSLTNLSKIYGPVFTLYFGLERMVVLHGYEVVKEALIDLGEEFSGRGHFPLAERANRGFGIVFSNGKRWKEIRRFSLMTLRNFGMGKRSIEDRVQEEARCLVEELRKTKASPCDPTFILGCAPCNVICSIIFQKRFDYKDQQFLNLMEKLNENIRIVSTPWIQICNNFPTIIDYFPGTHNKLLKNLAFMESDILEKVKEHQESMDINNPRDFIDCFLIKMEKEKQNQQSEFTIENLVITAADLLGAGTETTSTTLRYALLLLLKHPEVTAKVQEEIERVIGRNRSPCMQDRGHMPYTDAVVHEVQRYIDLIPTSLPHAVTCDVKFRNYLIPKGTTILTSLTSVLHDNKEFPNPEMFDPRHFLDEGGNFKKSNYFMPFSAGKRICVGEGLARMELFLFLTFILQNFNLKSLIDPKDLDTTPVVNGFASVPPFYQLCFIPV
# Cytochrome P450 2C8 = molecular target: T2, Cytochrome P450 2C8 (Homo sapiens, UniProt P10632); assay: Inhibition of human CYP2C8 at 3 uM; assay type: ADME
# T2 sequence (P10632 whole entry): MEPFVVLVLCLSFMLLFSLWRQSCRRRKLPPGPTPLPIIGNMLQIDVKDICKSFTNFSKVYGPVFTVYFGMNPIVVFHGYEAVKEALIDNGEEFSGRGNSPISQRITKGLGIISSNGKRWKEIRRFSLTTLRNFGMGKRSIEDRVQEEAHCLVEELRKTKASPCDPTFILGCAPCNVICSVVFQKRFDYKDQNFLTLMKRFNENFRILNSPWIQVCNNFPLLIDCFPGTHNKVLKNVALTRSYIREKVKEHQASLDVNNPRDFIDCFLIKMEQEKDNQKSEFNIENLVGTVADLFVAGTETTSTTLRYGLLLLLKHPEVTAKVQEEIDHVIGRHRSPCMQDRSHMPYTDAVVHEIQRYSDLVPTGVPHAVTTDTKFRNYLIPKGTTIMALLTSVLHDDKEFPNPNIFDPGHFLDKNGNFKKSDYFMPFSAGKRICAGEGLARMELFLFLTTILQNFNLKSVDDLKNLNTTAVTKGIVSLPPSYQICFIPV
# Salmonella typhimurium = assay: Genotoxicity in Salmonella typhimurium by Ames test; assay type: toxicity; conditions: salmonella enterica subsp. enterica serovar typhimurium
# [9] = Fraction unbound in human plasma at 10 uM measured at 2 to 24 hrs by equilibrium dialysis method; assay type: ADME, cell-free
# Cytochrome P450 2D6 = Cytochrome P450 2D6 (Homo sapiens, UniProt P10635); assay: Inhibition of human CYP2D6 at 3 uM; assay type: ADME
# Chain of Cytochrome P450 2D6 (P10635 whole entry): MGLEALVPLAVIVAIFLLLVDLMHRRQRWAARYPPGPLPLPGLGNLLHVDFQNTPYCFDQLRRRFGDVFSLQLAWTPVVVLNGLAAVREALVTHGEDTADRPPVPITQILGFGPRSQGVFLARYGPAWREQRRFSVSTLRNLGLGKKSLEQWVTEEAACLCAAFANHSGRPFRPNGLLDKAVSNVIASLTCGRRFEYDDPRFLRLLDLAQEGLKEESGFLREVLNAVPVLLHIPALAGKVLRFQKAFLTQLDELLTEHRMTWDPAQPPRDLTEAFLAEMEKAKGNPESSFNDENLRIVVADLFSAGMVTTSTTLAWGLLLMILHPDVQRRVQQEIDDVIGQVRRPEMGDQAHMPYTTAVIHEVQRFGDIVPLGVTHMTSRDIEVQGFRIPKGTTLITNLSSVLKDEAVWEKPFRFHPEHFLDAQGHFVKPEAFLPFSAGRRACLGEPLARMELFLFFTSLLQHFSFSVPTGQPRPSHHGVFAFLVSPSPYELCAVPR
# Ketohexokinase [10] = molecular target: T3, Ketohexokinase (Rattus norvegicus, UniProt Q02974); assay: Inhibition of recombinant rat N-terminal His-tagged KHK expressed in Escherichia coli BL21(DE3) using fructose as substrate incubated for 30 mins followed by ATP addition measured for 30 mins by pyruvate kinase-lactate dehydrogenase coupled enzyme assay; in short: as §1
# T3 sequence (Q02974 whole entry): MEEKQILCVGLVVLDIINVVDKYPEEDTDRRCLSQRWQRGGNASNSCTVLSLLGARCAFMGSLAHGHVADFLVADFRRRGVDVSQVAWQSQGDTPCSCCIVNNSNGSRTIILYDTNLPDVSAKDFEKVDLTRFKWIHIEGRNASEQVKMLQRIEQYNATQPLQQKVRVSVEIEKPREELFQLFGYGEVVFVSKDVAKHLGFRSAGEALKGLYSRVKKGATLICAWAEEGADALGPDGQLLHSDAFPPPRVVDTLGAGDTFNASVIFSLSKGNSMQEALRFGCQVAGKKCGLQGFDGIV
# Rattus norvegicus [11] = assay: AUClast in rat at 5 mg/kg, po; assay type: ADME, organism-based; design: dose 5 mg/kg, route oral, time 0 - last; conditions: in vivo
# [12] = Half life in rat at 1 mg/kg, iv; assay type: ADME, organism-based; conditions: in vivo; in short: as §2
# Rattus norvegicus [13] = assay: In vivo inhibition of KHK-C in po dosed Sprague-Dawley rat assessed as decrease in F1P levels in liver administered for 1 hr followed by bolus fructose administration measured 2 mins after iv infusion by LC/MS analysis; assay type: functional
# In short: (§3)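 Male Sprague Dawley rats (~200 g, jugular-cannulated) were fasted 16 h and given oral compound as a 0.5% methylcellulose nano-milled suspension. After 1 h they received an i.v. fructose bolus of 500 mg/kg over 20 s, and were decapitated 2 min later. Liver and kidney F1P was quantified by ion-exchange LC/MS/MS against a 13C-xylitol internal standard. ED50 from a four-parameter fit; n = 7-8.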
# [14] = Cmax in rat at 5 mg/kg; assay type: ADME, organism-based; design: dose 5 mg/kg; conditions: in vivo
# [15] = Apparent clearance in rat liver microsomes; assay type: ADME, microsome; conditions: read-out: CLH(app)
# [16] = Thermodynamic solubility of compound at pH 7.4; assay type: physicochemical; conditions: buffer, read-out: Therm_solubility
# In short: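 Thermodynamic solubility determined at pH 7.4.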
# Cytochrome P450 3A4 = Cytochrome P450 3A4 (Homo sapiens, UniProt P08684); assay: Inhibition of human CYP3A4 at 3 uM; assay type: ADME
# Chain of Cytochrome P450 3A4 (P08684 whole entry): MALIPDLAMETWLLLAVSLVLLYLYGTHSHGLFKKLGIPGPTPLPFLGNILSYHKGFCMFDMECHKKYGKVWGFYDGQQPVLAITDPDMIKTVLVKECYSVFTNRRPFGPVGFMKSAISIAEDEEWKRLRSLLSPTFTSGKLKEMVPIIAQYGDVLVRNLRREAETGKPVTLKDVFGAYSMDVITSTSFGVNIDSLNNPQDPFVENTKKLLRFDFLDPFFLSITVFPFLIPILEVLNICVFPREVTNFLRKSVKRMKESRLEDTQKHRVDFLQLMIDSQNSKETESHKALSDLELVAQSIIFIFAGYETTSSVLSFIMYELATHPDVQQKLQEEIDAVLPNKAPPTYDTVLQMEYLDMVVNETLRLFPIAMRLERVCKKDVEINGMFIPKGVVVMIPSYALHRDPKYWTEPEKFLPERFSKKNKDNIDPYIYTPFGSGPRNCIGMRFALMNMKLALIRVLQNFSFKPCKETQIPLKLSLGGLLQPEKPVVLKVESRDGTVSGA
# HepG2 = assay: Cytotoxicity against human HepG2 cells up to 300 uM after 72 hrs; assay type: cell-based; conditions: hepg2, 72 h
# In short: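 HepG2 cells incubated with compound at concentrations up to 300 µM for 72 hours to assess toxicity.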
# [17] = molecular target: Voltage-gated inwardly rectifying potassium channel KCNH2 (Homo sapiens, UniProt Q12809); assay: Inhibition of human ERG
# Chain of Voltage-gated inwardly rectifying potassium channel KCNH2 (Q12809 whole entry, the tested form may be a part): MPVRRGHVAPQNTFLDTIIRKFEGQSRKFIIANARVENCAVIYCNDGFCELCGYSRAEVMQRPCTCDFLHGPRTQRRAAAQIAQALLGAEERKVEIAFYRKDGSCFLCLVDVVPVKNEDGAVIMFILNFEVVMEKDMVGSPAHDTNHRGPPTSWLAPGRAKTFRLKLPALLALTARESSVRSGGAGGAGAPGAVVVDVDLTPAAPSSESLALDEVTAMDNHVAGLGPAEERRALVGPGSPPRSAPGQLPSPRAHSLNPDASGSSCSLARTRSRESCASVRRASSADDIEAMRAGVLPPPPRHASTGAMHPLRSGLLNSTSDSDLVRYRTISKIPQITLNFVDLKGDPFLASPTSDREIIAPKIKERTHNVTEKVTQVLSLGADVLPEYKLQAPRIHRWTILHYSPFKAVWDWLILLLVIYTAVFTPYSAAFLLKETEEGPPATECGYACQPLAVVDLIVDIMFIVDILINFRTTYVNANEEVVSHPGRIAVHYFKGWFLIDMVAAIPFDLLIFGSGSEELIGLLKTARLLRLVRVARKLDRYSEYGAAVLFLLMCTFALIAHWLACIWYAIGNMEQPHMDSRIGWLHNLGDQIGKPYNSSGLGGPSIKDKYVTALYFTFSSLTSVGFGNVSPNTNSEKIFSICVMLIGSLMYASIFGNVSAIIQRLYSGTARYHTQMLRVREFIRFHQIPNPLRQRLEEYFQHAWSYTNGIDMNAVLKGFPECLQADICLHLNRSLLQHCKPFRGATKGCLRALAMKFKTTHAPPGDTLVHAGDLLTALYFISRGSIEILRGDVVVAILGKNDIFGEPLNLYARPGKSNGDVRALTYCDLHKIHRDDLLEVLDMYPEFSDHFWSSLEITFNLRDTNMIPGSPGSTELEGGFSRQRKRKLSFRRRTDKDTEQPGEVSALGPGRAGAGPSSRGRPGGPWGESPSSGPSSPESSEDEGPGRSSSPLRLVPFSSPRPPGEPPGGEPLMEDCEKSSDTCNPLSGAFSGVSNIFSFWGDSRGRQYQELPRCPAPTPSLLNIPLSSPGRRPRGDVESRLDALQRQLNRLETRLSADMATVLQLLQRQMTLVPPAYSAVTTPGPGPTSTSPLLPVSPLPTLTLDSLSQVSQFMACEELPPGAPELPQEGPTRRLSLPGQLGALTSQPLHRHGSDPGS
# Rattus norvegicus [18] = assay: In vivo inhibition of KHK-C in po dosed Sprague-Dawley rat assessed as decrease in F1P levels in kidney administered for 1 hr followed by bolus fructose administration measured 2 mins after iv infusion by LC/MS analysis; assay type: functional; in short: as §3
# Ketohexokinase [19] = molecular target: T1, Ketohexokinase; remark: listed apart in the source
# Cytochrome P450 1A2 = molecular target: T4, Cytochrome P450 1A2 (Homo sapiens, UniProt P05177); assay: Inhibition of human CYP1A2 at 3 uM; assay type: ADME
# T4 sequence (P05177 whole entry): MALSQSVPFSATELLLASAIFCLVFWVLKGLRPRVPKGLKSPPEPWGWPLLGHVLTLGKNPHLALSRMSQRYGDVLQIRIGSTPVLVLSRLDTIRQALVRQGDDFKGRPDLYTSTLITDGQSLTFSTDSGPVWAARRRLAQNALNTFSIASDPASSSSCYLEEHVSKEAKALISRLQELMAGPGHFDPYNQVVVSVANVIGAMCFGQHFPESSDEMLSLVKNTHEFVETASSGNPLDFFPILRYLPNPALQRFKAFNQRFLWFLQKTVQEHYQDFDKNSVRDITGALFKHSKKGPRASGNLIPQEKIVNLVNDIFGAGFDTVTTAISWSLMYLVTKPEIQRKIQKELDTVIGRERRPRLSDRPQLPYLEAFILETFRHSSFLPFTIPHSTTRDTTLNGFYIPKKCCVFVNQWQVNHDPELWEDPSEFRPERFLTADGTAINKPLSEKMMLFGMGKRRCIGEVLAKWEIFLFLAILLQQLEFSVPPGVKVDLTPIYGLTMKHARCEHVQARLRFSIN
# Rattus norvegicus [20] = assay: Oral bioavailability in rat at 5 mg/kg; assay type: ADME, organism-based; conditions: in vivo
# Ketohexokinase [21] = molecular target: T1, Ketohexokinase; assay: Binding affinity to full length recombinant human biotin-labeled KHK by SPR assay
# In short: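 Full-length biotinylated KHK captured on a streptavidin sensor (7000-8000 RU). Run buffer was 50 mM HEPES pH 7.4, 150 mM NaCl, 0.01% P20, 500 µM TCEP, 3% DMSO at 25 °C. Eleven 2-fold concentrations from 300 µM top, stop-flow with 60 s association and ≥120 s dissociation. Data double-referenced and DMSO-corrected; KD by steady-state affinity fit, n=1.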
# [22] = molecular target: T5, Ketohexokinase (Homo sapiens) (UniProt P50053); assay: Inhibition of recombinant full length human His-tagged KHK expressed in Escherichia coli BL21(DE3) using at 240 uM by 1D NMR-STD spectroscopic method
# T5 sequence (whole entry): T1 sequence (P50053 whole entry)
# In short: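 Full-length His-tagged human KHK (tag retained) at 5 μM in 50 mM Tris-d, 100 mM NaCl, 2 mM TCEP-d, 5% glycerol-d, pH 7.5, 298 K. AMP-PMP at 240 μM served as positive control. Saturation-transfer difference NMR used 512 scans and 3 s Gaussian on/off-resonance saturation. Binding was called from positive difference signals, with ligands assigned against each fragment's 1D 1H reference spectrum.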
# [23] = Rattus norvegicus, Sprague-Dawley
compound,measurement,setting,value
CCc1cc2nc(C(F)(F)F)c(C#N)c(N3CCC(C)(O)C3)c2[nH]1 (racemic),logD,[1],2.8
same,IC50,Ketohexokinase [2],1480 nM
same,microsomal CLint,[3],103 µL/min/mg
C[C@]1(O)CCN(c2nc(N3C[C@H](O)[C@@H](O)C3)cc(C(F)(F)F)c2C#N)C1,logD,[1],2.2
same,IC50,Ketohexokinase [4],390 nM
same,inhibition,Rattus norvegicus [5],Dose-dependent effect
same,Vd,[6],1.38 L/kg
same,Papp,[7],3.5 ×10⁻⁶ cm/s
same,Time,Rattus norvegicus [8],14 h
same,inhibition (INH),Cytochrome P450 2C9,Not Active
same,inhibition (INH),Cytochrome P450 2C19,Not Active
same,inhibition (INH),Cytochrome P450 2C8,Not Active
same,Activity,Salmonella typhimurium,Non-Toxic
same,fraction unbound at 10 µM,[9],0.13
same,inhibition (INH),Cytochrome P450 2D6,Not Active
same,IC50,Ketohexokinase [10]; read-out: IC50,340 nM
same,IC50,Ketohexokinase [10]; read-out: pIC50 (converted),501 nM
same,AUClast,Rattus norvegicus [11],14500 ng·h/mL
same,half-life,[12],1.2 h
same,inhibition,Rattus norvegicus [13],Dose-dependent effect
same,pED50,Rattus norvegicus [13],1.48
same,ED50,Rattus norvegicus [13]; [23],30 mg/kg
same,Cmax,[14],2940 ng/mL
same,microsomal CLint,[15],< 8 µL/min/mg
same,microsomal CLint,[3],< 8 µL/min/mg
same,solubility thermodynamic,[16],503 µM
same,inhibition (INH),Cytochrome P450 3A4,Not Active
same,Activity,HepG2,Non-Toxic
same,inhibition (INH),[17],Not Active
same,inhibition,Rattus norvegicus [18],Dose-dependent effect
same,pED50,Rattus norvegicus [18],1.2
same,ED50,Rattus norvegicus [18]; [23],15.7 mg/kg
same,IC50,Ketohexokinase [19],316 nM
same,inhibition (INH),Cytochrome P450 1A2,Not Active
same,F,Rattus norvegicus [20],45%
Oc1nc2ccccc2nc1C(F)(F)F,IC50,Ketohexokinase [2],100000 nM
same,Kd,Ketohexokinase [21],44000 nM
same,inhibition,[22],Active
C[C@@]1(O)CCN(c2c(C#N)c(C(F)(F)F)nc3cc[nH]c23)C1,logD,[1],2.1
same,IC50,Ketohexokinase [2],24200 nM
same,microsomal CLint,[3],< 8 µL/min/mg
C[C@]1(O)CCN(c2nc(N3CCN(CCO)CC3)cc(C(F)(F)F)c2C#N)C1,logD,[1],2.2
same,IC50,Ketohexokinase [2],1030 nM
same,microsomal CLint,[3],14 µL/min/mg
